# Test results taken from ChEMBL document CHEMBL1926577, “Novel 1,3,4-heterodiazole analogues: synthesis and in-vitro antitumor activity” (2012).
# Columns and labels:
# Assay type in all cases: functional
# SNB-75 = test: Growth inhibition of human SNB75 cells at 10 uM after 48 hrs by coulter counter method; conditions: SNB-75, 48 h, read-out: GI
# Procedure, shortened: (§1)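 NCI 60-cell-line panel, single dose. Compound dissolved first in DMSO, then diluted in phosphate-buffered saline so that every final dilution held under 1% DMSO. Duplicate wells received cells at 6 × 10⁴ cells/ml. Controls held PBS/DMSO at the same dilution. Plates were incubated 48 h at 37 °C under 5% CO₂. Cells were then diluted 10-fold in saline and counted on a Coulter counter, with counts corrected for the dilution. Results are given as percent growth inhibition.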
# T47D = test: Growth inhibition of human T47D cells at 10 uM after 48 hrs by coulter counter method; conditions: read-out: GI; procedure, shortened: as §1
# SN12C = test: Growth inhibition of human SN12C cells at 10 uM after 48 hrs by coulter counter method; conditions: read-out: GI; procedure, shortened: as §1
# MDA-MB-468 = test: Growth inhibition of human MDA-MB-468 cells at 10 uM after 48 hrs by coulter counter method; conditions: MDA-MB-468, 48 h, read-out: GI; procedure, shortened: as §1
# HCT-116 = test: Growth inhibition of human HCT116 cells at 10 uM after 48 hrs by coulter counter method; conditions: HCT-116, 48 h, read-out: GI; procedure, shortened: as §1
# SK-MEL-5 = test: Growth inhibition of human SK-MEL-5 cells at 10 uM after 48 hrs by coulter counter method; conditions: SK-MEL-5, 48 h, read-out: GI; procedure, shortened: as §1
# Malme-3M = test: Growth inhibition of human MALME-3M cells at 10 uM after 48 hrs by coulter counter method; conditions: read-out: GI; procedure, shortened: as §1
# LOX IMVI = test: Growth inhibition of human LOXIMVI cells at 10 uM after 48 hrs by coulter counter method; conditions: read-out: GI; procedure, shortened: as §1
# ACHN = test: Growth inhibition of human ACHN cells at 10 uM after 48 hrs by coulter counter method; conditions: read-out: GI; procedure, shortened: as §1
# OVCAR-8 = test: Growth inhibition of human OVCAR8 cells at 10 uM after 48 hrs by coulter counter method; conditions: OVCAR-8, 48 h, read-out: GI; procedure, shortened: as §1
# MOLT-4 = test: Growth inhibition of human MOLT4 cells at 10 uM after 48 hrs by coulter counter method; conditions: MOLT-4, 48 h, read-out: GI; procedure, shortened: as §1
# M14 = test: Growth inhibition of human M14 cells at 10 uM after 48 hrs by coulter counter method; conditions: M14, 48 h, read-out: GI; procedure, shortened: as §1
# NCI/ADR-RES = test: Growth inhibition of human NCI/ADR-RES cells at 10 uM after 48 hrs by coulter counter method; conditions: read-out: GI; procedure, shortened: as §1
# RPMI-8226 = test: Growth inhibition of human RPMI8226 cells at 10 uM after 48 hrs by coulter counter method; conditions: RPMI-8226, 48 h, read-out: GI; procedure, shortened: as §1
# UACC-62 = test: Growth inhibition of human UACC62 cells at 10 uM after 48 hrs by coulter counter method; conditions: UACC-62, 48 h, read-out: GI; procedure, shortened: as §1
# BT-549 = test: Growth inhibition of human BT549 cells at 10 uM after 48 hrs by coulter counter method; conditions: BT-549, 48 h, read-out: GI; procedure, shortened: as §1
# UACC-257 = test: Growth inhibition of human UACC257 cells at 10 uM after 48 hrs by coulter counter method; conditions: UACC-257, 48 h, read-out: GI; procedure, shortened: as §1
# PC-3 = test: Growth inhibition of human PC3 cells at 10 uM after 48 hrs by coulter counter method; conditions: PC-3, 48 h, read-out: GI; procedure, shortened: as §1
# IGROV-1 = test: Growth inhibition of human IGROV1 cells at 10 uM after 48 hrs by coulter counter method; conditions: IGROV-1, 48 h, read-out: GI; procedure, shortened: as §1
# KM12 = test: Growth inhibition of human KM12 cells at 10 uM after 48 hrs by coulter counter method; conditions: KM12, 48 h, read-out: GI; procedure, shortened: as §1
# SF-295 = test: Growth inhibition of human SF295 cells at 10 uM after 48 hrs by coulter counter method; conditions: SF-295, 48 h, read-out: GI; procedure, shortened: as §1
# EKVX = test: Growth inhibition of human EKVX cells at 10 uM after 48 hrs by coulter counter method; conditions: read-out: GI; procedure, shortened: as §1
# SF-268 = test: Growth inhibition of human SF268 cells at 10 uM after 48 hrs by coulter counter method; conditions: SF-268, 48 h, read-out: GI; procedure, shortened: as §1
# SNB-19 = test: Growth inhibition of human SNB19 cells at 10 uM after 48 hrs by coulter counter method; conditions: SNB-19, 48 h, read-out: GI; procedure, shortened: as §1
# SR = test: Growth inhibition of human SR cells at 10 uM after 48 hrs by coulter counter method; conditions: read-out: GI; procedure, shortened: as §1
# K562 = test: Growth inhibition of human K562 cells at 10 uM after 48 hrs by coulter counter method; conditions: K562, 48 h, read-out: GI; procedure, shortened: as §1
# SK-MEL-28 = test: Growth inhibition of human SK-MEL-28 cells at 10 uM after 48 hrs by coulter counter method; conditions: SK-MEL-28, 48 h, read-out: GI; procedure, shortened: as §1
# TK-10 = test: Growth inhibition of human TK10 cells at 10 uM after 48 hrs by coulter counter method; conditions: TK-10, 48 h, read-out: GI; procedure, shortened: as §1
# NCI-H322M = test: Growth inhibition of human NCI-H322M cells at 10 uM after 48 hrs by coulter counter method; conditions: read-out: GI; procedure, shortened: as §1
# U-251 = test: Growth inhibition of human U251 cells at 10 uM after 48 hrs by coulter counter method; conditions: U-251, 48 h, read-out: GI; procedure, shortened: as §1
# A549 = test: Growth inhibition of human A549 cells at 10 uM after 48 hrs by coulter counter method; conditions: A549, 48 h, read-out: GI; procedure, shortened: as §1
# MCF7 = test: Growth inhibition of human MCF7 cells at 10 uM after 48 hrs by coulter counter method; conditions: MCF7, 48 h, read-out: GI; procedure, shortened: as §1
# 786-0 = test: Growth inhibition of human 786-0 cells at 10 uM after 48 hrs by coulter counter method; conditions: 786-0, 48 h, read-out: GI; procedure, shortened: as §1
# HT-29 = test: Growth inhibition of human HT-29 cells at 10 uM after 48 hrs by coulter counter method; conditions: HT-29, 48 h, read-out: GI; procedure, shortened: as §1
# HL-60(TB) = test: Growth inhibition of human HL-60(TB) cells at 10 uM after 48 hrs by coulter counter method; conditions: HL-60, 48 h, read-out: GI
# Procedure, shortened: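 Single-dose screen on the NCI 60-line panel (leukemia subpanel). Compound is dissolved in DMSO and diluted in PBS, with final DMSO below 1%. Duplicate wells hold 6 × 10⁴ cells/ml at 37 °C, 5% CO₂, for 48 h. Cells are counted by Coulter counter after 10-fold saline dilution. Read-out is percent growth versus PBS/DMSO controls, expressed as % growth inhibition.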
# CAKI-1 = test: Growth inhibition of human Caki1 cells at 10 uM after 48 hrs by coulter counter method; conditions: CAKI-1, 48 h, read-out: GI; procedure, shortened: as §1
# NCI-H522 = test: Growth inhibition of human NCI-H522 cells at 10 uM after 48 hrs by coulter counter method; conditions: NCI-H522, 48 h, read-out: GI; procedure, shortened: as §1
# A498 = test: Growth inhibition of human A498 cells at 10 uM after 48 hrs by coulter counter method; conditions: A498, 48 h, read-out: GI; procedure, shortened: as §1
# NCI-H226 = test: Growth inhibition of human NCI-H226 cells at 10 uM after 48 hrs by coulter counter method; conditions: NCI-H226, 48 h, read-out: GI; procedure, shortened: as §1
# CCRF-CEM = test: Growth inhibition of human CCRF-CEM cells at 10 uM after 48 hrs by coulter counter method; conditions: read-out: GI; procedure, shortened: as §1
# UO-31 = test: Growth inhibition of human UO31 cells at 10 uM after 48 hrs by coulter counter method; conditions: UO-31, 48 h, read-out: GI; procedure, shortened: as §1
# MDA-MB-435 = test: Growth inhibition of human MDA-MB-435 cells at 10 uM after 48 hrs by coulter counter method; conditions: MDA-MB-435, 48 h, read-out: GI; procedure, shortened: as §1
# HCT-15 = test: Growth inhibition of human HCT15 cells at 10 uM after 48 hrs by coulter counter method; conditions: HCT-15, 48 h, read-out: GI; procedure, shortened: as §1
# SK-MEL-2 = test: Growth inhibition of human SK-MEL-2 cells at 10 uM after 48 hrs by coulter counter method; conditions: SK-MEL-2, 48 h, read-out: GI; procedure, shortened: as §1
# NCI-H23 = test: Growth inhibition of human NCI-H23 cells at 10 uM after 48 hrs by coulter counter method; conditions: NCI-H23, 48 h, read-out: GI; procedure, shortened: as §1
structure (smiles),measurement,setting,value
O=C(CCN1CCCCC1)Nc1nnc(-c2ccc(Cl)cc2)s1,inhibition of growth at 10 µM,SNB-75,< 10%
same,inhibition of growth at 10 µM,T47D,< 10%
same,inhibition of growth at 10 µM,SN12C,< 10%
same,inhibition of growth at 10 µM,MDA-MB-468,< 10%
same,inhibition of growth at 10 µM,HCT-116,< 10%
same,inhibition of growth at 10 µM,SK-MEL-5,24.7%
same,inhibition of growth at 10 µM,Malme-3M,10.7%
same,inhibition of growth at 10 µM,LOX IMVI,< 10%
same,inhibition of growth at 10 µM,ACHN,< 10%
same,inhibition of growth at 10 µM,OVCAR-8,< 10%
same,inhibition of growth at 10 µM,MOLT-4,< 10%
same,inhibition of growth at 10 µM,M14,< 10%
same,inhibition of growth at 10 µM,NCI/ADR-RES,< 10%
same,inhibition of growth at 10 µM,RPMI-8226,< 10%
same,inhibition of growth at 10 µM,UACC-62,< 10%
same,inhibition of growth at 10 µM,BT-549,< 10%
same,inhibition of growth at 10 µM,UACC-257,< 10%
same,inhibition of growth at 10 µM,PC-3,< 10%
same,inhibition of growth at 10 µM,IGROV-1,< 10%
same,inhibition of growth at 10 µM,KM12,< 10%
same,inhibition of growth at 10 µM,SF-295,11%
same,inhibition of growth at 10 µM,EKVX,20.4%
same,inhibition of growth at 10 µM,SF-268,< 10%
same,inhibition of growth at 10 µM,SNB-19,< 10%
same,inhibition of growth at 10 µM,SR,11.9%
same,inhibition of growth at 10 µM,K562,< 10%
same,inhibition of growth at 10 µM,SK-MEL-28,< 10%
same,inhibition of growth at 10 µM,TK-10,< 10%
same,inhibition of growth at 10 µM,NCI-H322M,< 10%
same,inhibition of growth at 10 µM,U-251,12%
same,inhibition of growth at 10 µM,A549,< 10%
same,inhibition of growth at 10 µM,MCF7,< 10%
same,inhibition of growth at 10 µM,786-0,< 10%
same,inhibition of growth at 10 µM,HT-29,< 10%
same,inhibition of growth at 10 µM,HL-60(TB),< 10%
same,inhibition of growth at 10 µM,CAKI-1,18.8%
same,inhibition of growth at 10 µM,NCI-H522,19.5%
same,inhibition of growth at 10 µM,A498,11.6%
same,inhibition of growth at 10 µM,NCI-H226,< 10%
same,inhibition of growth at 10 µM,CCRF-CEM,< 10%
same,inhibition of growth at 10 µM,UO-31,28.6%
same,inhibition of growth at 10 µM,MDA-MB-435,< 10%
same,inhibition of growth at 10 µM,HCT-15,< 10%
same,inhibition of growth at 10 µM,SK-MEL-2,< 10%
same,inhibition of growth at 10 µM,NCI-H23,< 10%
